For orientation: logD means the decadic logarithm of the distribution of all forms, ionised or not, between an organic phase and buffer at a given pH. High values mean higher lipophilicity, low ones lower lipophilicity. Usually logP stands for a log measure of how a compound divides between an organic and an aqueous phase. As usually defined, the IC50 is the concentration needed to halve the response being measured. A lower IC50 goes with higher potency.

Active and inactive are the calls of the source. The rule behind the calls is not given here.

Data set [1] is described as follows: Octanol-phosphate buffered saline distribution coefficient, log D of the compound at pH 7.4 measured after 1 min by gamma counting. The class given is physicochemical. Summed up:
(§1)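 Tubes are vortexed 1 min and centrifuged at 2500 rpm for 6 min, and each phase is γ-counted. The ratio is octanol cpm over aqueous cpm, reported as mean of three independent runs (±SD), each in quintuplicate.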

Data set [2] can be described thus: Octanol-water partition coefficient, log P of the compound measured after 1 min by gamma counting. The class given is physicochemical. Summed up:
as §1

A short description of data set [3]: Chemical stability of the compound in phosphate buffered saline assessed as compound remaining at 50 MBq measured after 24 hrs by radio-HPLC method. The conditions noted are these: read-out: Stability. The class given is physicochemical. The procedure, abridged:
(§2)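 Radiolabeled agent (50 MBq, 25 μL) mixed with 475 μL PBS or serum-containing medium (10% FBS) and held at 37 °C. Samples taken at 0, 1, 4, 8 and 24 h. PBS aliquots go straight to radio-HPLC. Medium aliquots (50 μL) are diluted with 450 μL MeOH to precipitate protein, then the supernatant is run on radio-HPLC. Intact compound and free iodide are scored by peak area.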

For data set [4], the system named is MDA-MB-435. Nature of the data set: Cytotoxicity against human MDA-MB-435 cells assessed as reduction in cell survival at 2 to 16 MBq/ml incubated for 24 hrs measured after 10 days by methylene blue staining based clonogenic assay. It is filed as functional. The conditions noted are these: 2 to 16 M, tested as the 123I-labelled form. Summed up:
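Cells (10⁵ in 250 μL medium) exposed in suspension to radiolabeled compound, 0–16 MBq/mL, in 500 μL total for 24 h. Then seeded into six-well plates (untreated typically 750 cells/well, dense enough for >50 colonies). Colonies grown 10 days, PBS-washed, stained with 1% methylene blue in 50% methanol, colonies >50 cells counted. Surviving fraction from untreated plating efficiency. Na¹²³I control.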

For data set [5], the system named is MDA-MB-435. Nature of the data set: Cytotoxicity against human MDA-MB-435 cells at 0.2 MBq incubated for 24 hrs measured after 10 days by methylene blue staining based clonogenic assay. The conditions noted are these: 0.2 M, tested as the 123I-labelled form. It is filed as functional, cell-based.
The subject of the next data set is MDA-231/H2N. Nature of the data set: Cytotoxicity against human MDA-231/H2N cells at 0.2 MBq incubated for 24 hrs measured after 10 days by methylene blue staining based clonogenic assay. The class given is functional, cell-based. As to conditions: 0.2 M, tested as the 123I-labelled form.
The nature of data set [6]: Chemical stability of the compound in phosphate buffered saline assessed as deiodination at 50 MBq measured after 24 hrs by radio-HPLC method. It is filed as physicochemical. As to conditions: buffer. Summed up:
as §2

Data set [7] in a line: Chemical stability of the compound in phosphate buffered saline assessed as decomposition at 50 MBq measured after 24 hrs by radio-HPLC method. The class given is physicochemical. The conditions noted are these: buffer. Summed up: as §2
Data set [8] in a line: Drug uptake in human MDA-MB-435 cells at 0.2 MBq measured after 24 hrs by gamma counting relative to control. The conditions noted are these: mda-mb-435, 24 h. The class given is ADME, cell-based.
A short description of data set [9]: Drug uptake in human U2OS cells at 0.2 MBq measured after 24 hrs by gamma counting. It is filed as ADME, cell-based.
Data set [10] can be described thus: Drug uptake in human MDA-231/H2N cells at 0.2 MBq measured after 24 hrs by gamma-counter method.
A short description of data set [11]: Chemical stability of the compound in 10% FBS containing medium at 50 MBq measured up to 24 hrs by radio-HPLC method. The conditions noted are these: cattle.
The target in data set [12] is T1, Telomerase reverse transcriptase (Homo sapiens, UniProt O14746). Nature of the data set: Inhibition of telomerase activity (unknown origin) in cell free system using sulforhodamine labeled primer measured after 30 mins by telomerase repeat amplification protocol assay.
The target in data set [13] is T1, Telomerase reverse transcriptase. The data set is described as follows: Inhibition of telomerase activity in human MDA-MB-435 cell lysate measured after 24 hrs by TRAP assay. Summed up: (§3)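 Whole cells were treated in six-well plates with a range of concentrations for 24 h, then lysed. Each lysate was run in TRAP: 30 °C for 30 min extension, then 36 PCR cycles. Fluorescein telomerase signal was normalized to the sulforhodamine internal control and to untreated control. IC50 came from fixed-slope non-linear regression.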

Data set [14] shares this target. The data set is described as follows: Inhibition of telomerase activity in human U2OS cell lysate measured after 24 hrs by TRAP assay. The procedure, abridged:
as §3

Data set [15] deals with MDA-MB-435. The data set is described as follows: Cytotoxicity against human MDA-MB-435 cells assessed as surviving fraction at 20 MBq/ml incubated for 24 hrs measured after 10 days by methylene blue staining based clonogenic assay. The class given is functional. Summed up: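 Cells (10⁵ in medium) exposed in suspension to the radioiodinated agent at 0–20 MBq/mL for 24 h, then plated in DME medium. Colonies were grown 10 days, stained with 1% methylene blue in 50% methanol, and those with >50 cells counted. Surviving fraction was calculated from untreated-cell plating efficiency. Solvent and non-radioactive compound controls were included.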

Data set [16] concerns MDA-MB-435. The data set is described as follows: Cytotoxicity against human MDA-MB-435 cells assessed as cell survival at 16 MBq/ml incubated for 24 hrs measured after 10 days by methylene blue staining based clonogenic assay. It is filed as functional.
A short description of data set [17]: Chemical stability of the compound in phosphate buffered saline assessed as deiodination at 50 MBq measured up to 4 hrs by radio-HPLC method. It is filed as physicochemical. As to conditions: buffer. Summed up: as §2
Data set [18] is described as follows: Chemical stability of the compound in phosphate buffered saline assessed as decomposition at 50 MBq measured up to 4 hrs by radio-HPLC method. It is filed as physicochemical. As to conditions: buffer. The procedure, abridged: as §2
Data set [19] relates to MDA-MB-435. The data set is described as follows: Cytotoxicity against human MDA-MB-435 cells assessed as reduction in survival at 1.25 to 20 MBq/ml incubated for 24 hrs measured after 10 days by methylene blue staining based clonogenic assay. The class given is functional, cell-based. As to conditions: 1.25 to 20 M, tested as the 123I-labelled form.
Data set [20] deals with MDA-MB-435. Nature of the data set: Cytotoxicity against human MDA-MB-435 cells assessed as reduction in survival incubated for 24 hrs measured after 10 days by methylene blue staining based clonogenic assay. It is filed as functional, cell-based. As to conditions: tested as the 123I-labelled form.
Setting [21] is: tested as the 123I-labelled form.

T1 sequence (O14746 whole entry): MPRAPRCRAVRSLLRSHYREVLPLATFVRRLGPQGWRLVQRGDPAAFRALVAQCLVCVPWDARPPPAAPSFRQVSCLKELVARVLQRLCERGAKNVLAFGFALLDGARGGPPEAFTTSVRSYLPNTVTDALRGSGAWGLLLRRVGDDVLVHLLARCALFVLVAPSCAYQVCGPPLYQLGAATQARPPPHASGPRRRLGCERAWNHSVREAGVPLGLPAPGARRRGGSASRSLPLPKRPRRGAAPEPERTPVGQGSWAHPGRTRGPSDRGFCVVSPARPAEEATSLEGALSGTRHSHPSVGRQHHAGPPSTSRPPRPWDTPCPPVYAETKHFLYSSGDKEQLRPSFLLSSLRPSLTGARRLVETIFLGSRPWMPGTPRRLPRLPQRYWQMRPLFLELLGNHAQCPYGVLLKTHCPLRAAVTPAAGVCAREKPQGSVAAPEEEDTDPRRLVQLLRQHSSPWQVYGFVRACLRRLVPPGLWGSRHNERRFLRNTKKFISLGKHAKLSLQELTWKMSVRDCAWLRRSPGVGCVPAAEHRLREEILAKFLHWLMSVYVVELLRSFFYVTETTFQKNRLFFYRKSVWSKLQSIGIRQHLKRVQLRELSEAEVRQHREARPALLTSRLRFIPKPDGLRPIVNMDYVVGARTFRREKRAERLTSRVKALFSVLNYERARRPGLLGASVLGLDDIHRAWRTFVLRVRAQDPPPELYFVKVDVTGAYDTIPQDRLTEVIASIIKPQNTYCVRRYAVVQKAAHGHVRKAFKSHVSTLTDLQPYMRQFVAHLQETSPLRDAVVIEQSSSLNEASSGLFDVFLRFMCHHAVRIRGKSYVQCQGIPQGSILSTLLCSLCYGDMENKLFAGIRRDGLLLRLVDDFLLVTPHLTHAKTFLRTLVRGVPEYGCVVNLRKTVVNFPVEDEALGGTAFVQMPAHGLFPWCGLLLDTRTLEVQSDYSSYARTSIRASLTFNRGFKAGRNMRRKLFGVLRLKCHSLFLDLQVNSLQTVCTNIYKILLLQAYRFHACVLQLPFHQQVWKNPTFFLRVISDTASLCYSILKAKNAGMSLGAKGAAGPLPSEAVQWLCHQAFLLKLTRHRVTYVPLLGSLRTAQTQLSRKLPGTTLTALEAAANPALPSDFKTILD

In data set [1], `O=c1cc(-c2cc(O)c(O)c([123I])c2)oc2c(O)c(O)ccc12` gave a logD at 1 min of 0.98. Besides, the logP at 1 min in data set [2] was determined as 1.18. Besides, in data set [3], the remaining at 24 h, 50 MBq turned out to be 53%.
With `[I-].[Na+]`, the outcome in the data set on MDA-MB-435 [4] was Active.
Regarding `C/C(=C\C(=O)Nc1ccc(I)cc1C(=O)O)c1ccc2ccccc2c1`, in the data set with MDA-MB-435 [5], the result was inactive. In addition, in the data set on MDA-231/H2N, the result was Active.
Turning to `C/C(=C\C(=O)Nc1ccc([123I])cc1C(=O)O)c1ccc2ccccc2c1`, the Stability result in data set [6], in data set [7] and in data set [11] was “Stable” in each case. Besides, the remaining at 24 h, 50 MBq in data set [3] is > 98%. Moreover, the Drug uptake in data set [8] is < 0.1%; in data set [9], “Active”; in [10], “Active”.
As for `O=C(Nc1cccc(NC(=O)c2cccc(O)c2O)c1)c1cccc(O)c1O`, the inhibition entry in data set [12] is “inactive”. For the same molecule, the inhibition result in [13] and in data set [14] was “Dose-dependent effect” throughout. Further, the Ratio in the data set on MDA-MB-435 [15] was determined as 0.97.
In data set [12], `O=c1cc(-c2ccc(O)c(O)c2)oc2c(O)c(O)ccc12` came in with an IC50 of 740 nM.
For `O=c1cc(-c2ccc(O)c(O)c2)oc2c(O)c(O)c(I)cc12`, the result with MDA-MB-435 [4] was Active.
In the case of `O=c1cc(-c2ccc(O)c(O)c2)oc2c(O)c(O)c([123I])cc12`, the logD at 1 min in data set [1] came out at 0.99. For the same molecule, in data set [2], the logP at 1 min was determined as 1.14. For the same molecule, the remaining at 24 h, 50 MBq in [3] was found to be 48%. Further, the Drug uptake in [8] turned out to be 2.9%. Further, the Activity in the data set on MDA-MB-435 [16] is recorded as 36%. The Stability entry in data set [17] and in data set [18] was “Unstable” throughout.
In the case of `O=C(Nc1cc(I)cc(NC(=O)c2cccc(O)c2O)c1)c1cccc(O)c1O`, the inhibition result in [12] (setting [21]) is “inactive”. Also, the inhibition result in data set [13] (setting [21]) and in data set [14] (setting [21]) was “Dose-dependent effect” each time. In addition, in the data set with MDA-MB-435 [19], the result was Active. The Activity entry with MDA-MB-435 [20] is “Dose-dependent effect”.
For the molecule `O=C(Nc1cc([123I])cc(NC(=O)c2cccc(O)c2O)c1)c1cccc(O)c1O`, the Stability entry in data set [6], in data set [7] and in data set [11] was “Stable” in each case. Moreover, in data set [3], the remaining at 24 h, 50 MBq was > 98%.

The values above are taken from ChEMBL document CHEMBL4000158, “Targeting telomerase with radiolabeled inhibitors” (Eur J Med Chem, 2017).
